How the values were obtained:
Rattus norvegicus [1] = species on record: Rattus norvegicus; experiment: Antilipid peroxidation was determined; assay type: functional
How it was run: (§1)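 Rat brain lipid peroxidation: brains from male SD rats (12 weeks old), exsanguinated under pentobarbital anaesthesia, homogenized to 5% in phosphate buffer pH 7.4. Homogenate incubated with test drug at 37 °C for 1 h. Lipid peroxide quantified by the thiobarbituric acid method.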

Rattus norvegicus [2] = species on record: Rattus norvegicus; experiment: Inhibition of lipid peroxidation was determined with rat brain tissue homogenates; assay type: functional
How it was run: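 Brains excised from male SD rats (12 weeks), exsanguinated under pentobarbital anesthesia; 5% homogenate in phosphate buffer pH 7.4 incubated with test drug 1 h at 37 °C; lipid peroxide quantified by thiobarbituric acid method.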

[3] = Reducing activity determined by the use of stable radical alpha,alpha-di-phenyl-beta-picrylhydrazyl (DPPH); parameters: concentration or dose not given beside the values
Rattus norvegicus [4] = experiment: Effect of AOS scavenger on ventricular fibrillation (VF), arrhythmias induced by ischemia-reperfusion in anesthetized rat, incidence at 3 mg/kg; 6/6; assay type: functional, Cardiac ventricle
Rattus norvegicus [5] = experiment: Effect of AOS scavenger on ventricular fibrillation (VF), arrhythmias induced by ischemia-reperfusion in anesthetized rat, incidence at 3 mg/kg; assay type: functional, Cardiac ventricle
Rattus norvegicus [6] = experiment: Effect of AOS scavenger on arrhythmias induced by ischemia-reperfusion in anesthetized rat measured as ventricular tachycardia (VT), duration at 3 mg/kg; assay type: functional, Cardiac ventricle
Rattus norvegicus [7] = experiment: Effect of AOS scavenger on premeture ventricular complexes PVCs, arrhythmias induced by ischemia-reperfusion in anesthetized rat, duration at 3 mg/kg; assay type: functional, Cardiac ventricle
Rattus norvegicus [8] = experiment: Effect of AOS scavenger on arrhythmias induced by ischemia-reperfusion in anesthetized rat measured as ventricular tachycardia (VT), frequency, times at 3 mg/kg; assay type: functional, Cardiac ventricle
Rattus norvegicus [9] = species on record: Rattus norvegicus; experiment: Reducing activity determined by the use of stable radical alpha,alpha-di-phenyl-beta-picrylhydrazyl (DPPH); assay type: functional, organism-based
How it was run: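 Compound mixed with equimolar α,α-diphenyl-β-picrylhydrazyl; absorbance at 517 nm read after 20 min; reducing activity taken as absorbance difference from control.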

Rattus norvegicus [10] = experiment: Effect of AOS scavenger on arrhythmias induced by ischemia-reperfusion in anesthetized rat measured as ventricular tachycardia (VT), incidence at 3 mg/kg; 6/6; assay type: functional, Cardiac ventricle
Rattus norvegicus [11] = species on record: Rattus norvegicus; experiment: Antilipid peroxidation was measured at 10e-5 M concentration; assay type: functional; how it was run: as §1
Rattus norvegicus [12] = experiment: Effect of AOS scavenger on ventricular tachycardia (VT),arrhythmias induced by ischemia-reperfusion in anesthetized rat, incidence at 20 mg/kg; 8/8; assay type: functional, Cardiac ventricle
How it was run: (§2)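 Male SD rats (9–13 weeks, 250–370 g) under pentobarbital anesthesia with artificial respiration underwent thoracotomy and LAD coronary occlusion followed by reperfusion. Dosing was oral, 20 mg/kg at 24 h and again 20 mg/kg at 5 min before occlusion. VF and VT incidence, frequency and duration, and mean PVCs/min were recorded at 10 min postreperfusion.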

Rattus norvegicus [13] = experiment: Effect of AOS scavenger on ventricular tachycardia (VT),arrhythmias induced by ischemia-reperfusion in anesthetized rat, duration at 20 mg/kg; assay type: functional, Cardiac ventricle; how it was run: as §2
Rattus norvegicus [14] = experiment: Effect of AOS scavenger on ventricular fibrillation (VF),arrhythmias induced by ischemia-reperfusion in anesthetized rat, duration at 20 mg/kg; assay type: functional, Cardiac ventricle; how it was run: as §2
Rattus norvegicus [15] = experiment: Effect of AOS scavenger on premeture ventricular complexes PVCs, arrhythmias induced by ischemia-reperfusion in anesthetized rat, duration at 20 mg/kg; PVSc/min; assay type: functional, Cardiac ventricle; how it was run: as §2
Rattus norvegicus [16] = experiment: Effect of AOS scavenger on ventricular tachycardia (VT), arrhythmias induced by ischemia-reperfusion in anesthetized rat, frequency, times at 20 mg/kg; assay type: functional, Cardiac ventricle; how it was run: as §2
Rattus norvegicus [17] = experiment: Effect of AOS scavenger on ventricular fibrillation (VF),arrhythmias induced by ischemia-reperfusion in anesthetized rat, incidence at 20 mg/kg; 4/8; assay type: functional, Cardiac ventricle; how it was run: as §2
Rattus norvegicus [18] = experiment: Effect of AOS scavenger on ventricular fibrillation (VF), arrhythmias induced by ischemia-reperfusion in anesthetized rat, frequency, times at 20 mg/kg; assay type: functional, Cardiac ventricle; how it was run: as §2

CCCCCCOc1ccc(COC2=C(O)OC(C(O)CO)C2=O)cc1 (stereo not given) gave an Antilipid peroxidation (Rattus norvegicus [1]) of 38.8%.
Compound CCCCCCCCCCCCCCCCCCOC1=C(O)OC(CCO)C1=O (stereo not given) has an Antilipid peroxidation (Rattus norvegicus [1]) of 52%, an IC50 (Rattus norvegicus [2]) of 6.8 µM and a Reducing activity [3] of 93.9%.
Compound CCCCCCCCCCCCCCCCCOC1=C(O)OC(C(O)CO)C1=O (stereo not given) has an Antilipid peroxidation (Rattus norvegicus [1]) of 48.8% and an IC50 (Rattus norvegicus [2]) of 11 µM.
Work on O=C1O[C@H]([C@@H](O)CO)C(O)=C1O [ASCORBIC ACID] yielded an Antilipid peroxidation (Rattus norvegicus [1]) of -71%, an Incidence (Rattus norvegicus [4]) of 6 N and a Duration (Rattus norvegicus [5]) of 41.4 s. The Frequency (Rattus norvegicus [5]) was 4, the Duration (Rattus norvegicus [6]) was 8.2 s and the Activity (Rattus norvegicus [7]) was 7.4 min. For the same compound, the Frequency (Rattus norvegicus [8]) was 3.7, the Reducing activity (Rattus norvegicus [9]) was 93.4% and the Incidence (Rattus norvegicus [10]) was 6 N.
With CCCCCCCCCCCCCCCCCCOC1=C(O)[C@@H](C(O)CO)OC1=O (stereo in doubt; 5k) the Antilipid peroxidation (Rattus norvegicus [1]) was 65.9% and the Reducing activity [3] was 95.4%.
For CCCCCCCCCCCCCCCCOC1=C(O)OC(C(O)CO)C1=O (stereo not given), the Antilipid peroxidation (Rattus norvegicus [1]) was 56.1% and the IC50 (Rattus norvegicus [2]) was 6.8 µM.
With CCCCCCCCOC1=C(O)OC(C(O)CO)C1=O (stereo not given) the Antilipid peroxidation (Rattus norvegicus [11]) was 1.6% and the Reducing activity [3] was 93.9%.
With CCCCCCCCCCCCCCCCCCOC1=C(OC)C(C(O)CO)OC1=O (stereo not given) the Antilipid peroxidation (Rattus norvegicus [11]) was 12.5%.
In the case of CCCCCCCCCCOC1=C(O)OC(C(O)CO)C1=O (stereo not given), the Antilipid peroxidation (Rattus norvegicus [1]) is reported as 42.5% and the IC50 (Rattus norvegicus [2]) is reported as 13 µM.
Compound CCCCCCCCCCCCCCCCCCOC1=C(O)OC(C(O)COC(C)=O)C1=O (stereo not given) has an Antilipid peroxidation (Rattus norvegicus [11]) of 76.3% and an IC50 (Rattus norvegicus [2]) of 4.2 µM.
In the case of Oc1ncnc2[nH]ncc12 [ALLOPURINOL], the Incidence (Rattus norvegicus [12]) is reported as 8 N, the Duration (Rattus norvegicus [13]) is reported as 5.9 s and the Duration (Rattus norvegicus [14]) is reported as 1.3 s. The Activity (Rattus norvegicus [15]) was 2.7 min, the Frequency (Rattus norvegicus [16]) was 3.1 and the Incidence (Rattus norvegicus [17]) was 4 N. For the same compound, the Frequency (Rattus norvegicus [18]) was 0.9.
In the case of CCCCCCCCCCCCCCCCCCOC1=C(O)O/C(=C\CO)C1=O, the Antilipid peroxidation (Rattus norvegicus [11]) is reported as 53.5% and the IC50 (Rattus norvegicus [2]) is reported as 8.5 µM.

From ChEMBL document CHEMBL1124084, “Studies on scavengers of active oxygen species. 1. Synthesis and biological activity of 2-O-alkylascorbic acids” (J Med Chem, 1988)
